# Source: PubChem (several laboratories)
# EphB4 antag = antagonists of human EphB4-ephrin-B2 interaction; P54760; EphB4 LBD / TNYL-RAW-Alexa532 peptide, fluorescence polarization; inhibition, % at 7 µM; hit rate 0.15% among 97,000;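 active = inhibition above the screen-wide mean inhibition plus 3 SD, cut at about 15% in these data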;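 also: 0% = DMSO wells and 100% = excess unlabeled TNYL-RAW peptide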
# DAT uptake mod = human DAT dopamine uptake with cocaine, either direction | Q01959 | LLC-PK1 hDAT cells, [14C]-dopamine uptake with cocaine IC80; actives deviate in either direction | B-score at 10 µM | hit rate 1.3% among 110,000 | AID 449768;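 active = Z score or B-score, a plate-position-corrected score, falls beyond the plate's 99.7% confidence bounds, in either direction; inactive = both scores lie inside the 99.7% bounds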;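 also: scored against the spread of the other compound wells on the same plate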
# HIV Rev-RRE inh = inhibitors of HIV-1 Rev-RRE RNA interaction; P05866; Rev peptide-RRE RNA binding, FRET; inhibition, % at 8 µM; hit rate 0.79% among 97,000; AID 704;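 active = inhibition above the screen-wide mean plus 3 SD, cut at about 35% in these data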;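 also: 0% = median DMSO wells and 100% = median Neomycin B control wells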
# Target sequence (P05866 whole entry, looked up): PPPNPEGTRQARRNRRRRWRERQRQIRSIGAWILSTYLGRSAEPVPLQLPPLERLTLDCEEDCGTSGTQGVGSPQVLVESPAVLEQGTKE
#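 System: Cy5-labelled duplex RRE RNA binding fluorescein-labelled HIV Rev peptide; Signal: fluorescein-to-Cy5 FRET, 480 nm excitation; Also added: labelled Rev peptide; Compound: one concentration, 8 µM nominal; Buffer or medium: HEPES pH 7.5 salt buffer with EDTA; Read-out: % inhibition of FRET ratio versus controls; Schedule: 5 min preincubation and 15 min binding, 25 °C.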
# Cav32 inh = blocks human Cav3.2 T-type calcium channel | O95180 | AID 449739 | hit rate 4% among 100,000 | B-score at 10 µM | Cav3.2-expressing cells, Fluo-4 calcium fluorescence FDSS; active compounds read low;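 active = single-dose well whose peak fluorescence ratio is a statistical outlier from its plate by either plate-standardised score or position-corrected B-score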
# Numbers without * were called inactive; . = no result given; [ ] = another dose, or the depositor's remark. Compounds with a hit are over-represented: about 5.4% of the library has one in this group of screens.
SMILES,EphB4 antag,DAT uptake mod,HIV Rev-RRE inh,Cav32 inh
CCn1c(=O)c2c3c(sc2n2c(=S)[nH]nc12)CCC3,-2,-0.12,-1,3.6*
Cc1nn(-c2ccccc2)c(Cl)c1C1C(C#N)=C(N)Oc2c1c(C)nn2-c1ccccc1 (stereo unspecified),9,-1.1,8,-0.83
CCOC(=O)CN(C(=O)CSc1nnc2c(n1)[nH]c1ccccc12)c1ccccc1,4,0.76,10,0.1
Clc1ccc(-n2nnc(-c3ncc[nH]3)n2)cc1Cl,.,0.09,.,0.54
CN(CC1CCCO1)S(=O)(=O)c1ccc(C(=O)Nc2nc(-c3ccccn3)cs2)cc1 (stereo unspecified),1,2.7*,8,-3.9
COc1ccc(NC(=O)/C(=C\c2ccc(OS(=O)(=O)c3ccc(C)cc3)cc2)NC(=O)c2ccccc2)cc1,5,0.11,10,-2.6
COC(=O)C(Cc1ccc(OC(=O)c2ccccc2C)cc1)N1Cc2ccccc2C1=O (stereo unspecified),1,3.3*,-1,0.057
O=C(CN(Cc1cccs1)C(=O)CSc1nnc(COc2ccccc2)o1)NC1CCCCC1,-3,-1.1,4,-0.22
O=C(CC1NCCNC1=O)Nc1ccc2c(c1)OCO2 (stereo unspecified),5,-0.034,9,0.91
O=C(O)c1cnn(-c2ccccc2)c1-n1cccc1,3,-0.11,-1,0.19
CCCCCOC(=O)C1=C(C)NC(=O)NC1c1ccccc1OCC (stereo unspecified),-3,0.046,8,-5.7*
CCOc1cc(C2C(C#N)=C(N)OC(C)=C2C(C)=O)c(Br)c(Br)c1OC(C)C (stereo unspecified),-2,-0.16,19,-5.3*
CCn1c(C)c(C(C)=O)c(N2CCN(c3ccccn3)CC2)nc1=S,-5,0.67,0,-0.34
CC(=O)N1CCN=C1SCc1ccc(Br)cc1,-8,0.5,5,-4.8*
NS(=O)(=O)c1ccc(NC(=O)Cn2ncc3c2-c2ccccc2OC3)cc1,-1,-1.3,2,0.018
CC(C)(C)c1ccc(OC(=O)c2ccc3nsnc3c2)cc1,0,-0.3,23,-3.5*
C=CCn1c(SCC(=O)N2CC(=O)Nc3ccccc32)nc2scc(-c3cccs3)c2c1=O,-9,0.73,-3,-7.2*
Cc1nc2nc(C)c(CCC(=O)O)c(C)n2n1,-7,1.5,4,-0.83
Clc1ccccc1CN(Cc1ccccc1)c1ncnc2nc[nH]c12,4,2,11,-3.7*
Clc1ccc(-c2cn3nc4c(nc3n2)CCCC4)cc1,2,-0.25,38*,-1.4
COc1ccc(NC(=O)c2ccccc2NC(=O)CSc2ccc(Cl)cc2)cc1,3,-0.17,2,-1
CCOC(=O)c1cc(C#N)c(Oc2cccc(C(F)(F)F)c2)nc1-c1ccccc1,0,0.00014,6,-4.5*
Cc1n[nH]c(C)c1Sc1ccccc1N=Cc1cc(Cl)cc([N+](=O)[O-])c1O,6,-0.57,8,-6.9*
Cc1cc(C(c2nnnn2Cc2ccccc2)N2CCOCC2)c(C)n1-c1ccc2c(c1)OCO2 (stereo unspecified),-5,1.1,-1,-4.6*
C=C1CCN([C@@H](Cc2ccccc2)C(=O)NCCCc2ccccc2)S(=O)(=O)c2ccccc21,.,1,.,-4.5*
SMILES,EphB4 antag,DAT uptake mod,HIV Rev-RRE inh,Cav32 inh
O=C(Nc1ccccc1)c1ccc(N2CCN(c3ccccc3)CC2)c(S(=O)(=O)N2CCOCC2)c1,4,-0.028,2,-6*
Cc1ccccc1N=C/C=C1\N(C)c2ccccc2C1(C)C,6,.,8,-0.63
CCCCN(CC)Cc1ccc(CNC(=O)Nc2ccc(OCC)cc2)o1,-3,-4.1*,-5,-1.6
CC(C)CO/C(=N/S(=O)(=O)c1ccccc1)c1ccccc1,-4,-0.64,2,-4.1*
Cc1ccc(NCc2nnc(SCC(=O)N3CCCCC3)n2CC2CCCO2)c(C)c1 (stereo unspecified),0,0.44,7,-0.17
CC(NC(=O)c1ccnc(C(C)(C)C)c1)c1ccccc1 (stereo unspecified),-2,0.38,1,0.72
CCOc1ccc(N(CC(=O)NC2CCCCC2)C(=O)CSc2nnc(COc3ccccc3)o2)cc1,-5,-0.15,-1,-4.3*
CCOc1cccc(C(=O)Nc2ccc(N3CCN(S(C)(=O)=O)CC3)cc2)c1,4,-0.13,4,-0.019
Cc1ccc(-n2cnc3scc(-c4cccs4)c3c2=O)cc1,1,1,6,-1.1
